Results published in ChEMBL document CHEMBL4513216, “Probing the Open Global Health Chemical Diversity Library for Multistage-Active Starting Points for Next-Generation Antimalarials” (ACS Infect Dis, 2020).

experiment: Toxicity liver stage against HepG2, at 10uM; type: cell-based; parameters: test concentration 10 uM, cell line HepG2-A16-CD81EGFP; details: human, HepG2-A16-CD81EGFP cells; read-out: INHIBITION
How it was run: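 Uninfected HepG2-A16-CD81EGFP cells, 3 × 10^3 per well, 1536-well, plated on prespotted compound at 10 μM final, parasite-free screening media added to match infected plates; puromycin 10 μM positive, DMSO 0.5% negative; run in parallel with 48 h PbLuc assay at 37 °C, 5% CO2; viability by CellTiter-Glo luminescence, normalized to controls.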

Point of comparison: `Cn1cc(N2CC3(COCCN(Cc4ccccn4)C3)OCC2=O)cn1` (stereo unspecified), cytotoxicity at 10 µM -79.1%. Against it:
- O=C1CO[C@H]2CN(Cc3ccc(C(F)(F)F)cc3)C[C@H]2N1 — higher, -4.63%
- CC(C)CNC(=O)CNc1c(NCc2ccccn2)c(=O)c1=O — higher, -9.06%
- CCN1CCOCC2(CCCN(C(=O)c3cnccn3)C2)C1 (stereo unspecified) — higher, 6.21%
- COCCN(CCOC)C(=O)c1ccn(-c2ccc3ccccn23)n1 — higher, 7.22%
- O=C(NC1CCCC1)c1nc2c(o1)CN(C(=O)CCO)C2 — higher, 5.38%
- CCS(=O)(=O)N1CCc2cc(C(=O)NC)c(NCC(C)C)nc2CC1 — lower, -149%
- CCOCc1ncn2c1CN(C(=O)Nc1ccc(CC)cc1)CC2 — higher, 5.96%
- O=C([C@@H]1C[C@@H]2CCN(C3CCOCC3)C[C@H]2O1)N1CCCC1 — higher, 4.5%
- O=C([C@@H]1C[C@@H]2CCN(C3CCOCC3)C[C@@H]2O1)N1CCOCC1 — higher, 7.34%
- O=S1(=O)c2ccccc2OCC2(CCN(CCO)CC2)CN1CC1CC1 — higher, 0.864%
- COc1cccc(OCCc2nnc(NC(C)=O)s2)c1 — higher, 4.84%
- COc1cc(-c2n[nH]c(CN)n2)cc(OC)c1OC — higher, 2.45%
- CCn1nc(C)c2ncnc(NCCCN3CCOCC3)c21 — higher, 2.06%
- CN1CCc2nnc(C3CCCN3S(=O)(=O)c3ccc(F)cc3)n2CC1 (stereo unspecified) — higher, -0.594%
- CNc1ncc(C(=O)N2CCOC(C(=O)Nc3ccccc3)C2)cn1 (stereo unspecified) — higher, -4.35%
- O=C(O)c1cncc(Cc2ccccc2F)c1 — higher, 0.812%
- NCc1cccc(-c2cccnc2C(=O)NCCN2CCCC2)c1 — higher, -6.9%
- Cc1ccccc1CC(=O)N1C[C@@H](O)[C@H](N2CCOCC2)C1 — higher, -4.05%
- Cc1csc(Nc2nccnc2C2CCCN2S(C)(=O)=O)n1 (stereo unspecified) — higher, -3.69%
- Cn1cc(C(=O)NCCc2csc(-c3ccccc3)n2)ccc1=O — higher, -6.7%
- Cc1ccc(N2CCC(NC(C)c3ccc(C)o3)CC2)nc1 (stereo unspecified) — higher, -6.59%
- CCOC(=O)c1ccc(S(=O)(=O)NCC(CC)N2CCCC2)cc1 (stereo unspecified) — higher, -7.4%
- COC(=O)c1ccc(N2CCN(Cc3csc(C)n3)CC2)nn1 — higher, -1.7%
- O=C(NCCN1CCOCC1)c1ccn(-c2ccccc2F)n1 — higher, 7.44%
- CC(C)OC(=O)N1CCC(Nc2ncc(Br)cn2)CC1 — higher, -0.951%
- O=C(CCc1ccsc1)NCc1ccnc(OC2CCOCC2)c1 — higher, 5.92%
- N#Cc1ccccc1N1CCN(C(=O)NCC(=O)N2CCCC2)CC1 — higher, -1.55%
- COc1cccc(N2CCC(CNC(=O)CN3CSCC3=O)C2)c1 (stereo unspecified) — higher, 0.342%
- Cc1ccc(C(=O)NCCCN(C(C)C)S(C)(=O)=O)c(=O)[nH]1 — higher, -8.04%
- Cc1ccc(-c2cc(CN3CCc4cncnc4C3)on2)cc1 — higher, 4.96%
- CNC(=O)c1ccc(CNC(=O)c2ccc(Cl)cc2F)cc1 — higher, 5.66%
- Cc1cc(C(=O)N(C)CC(F)(F)C(F)(F)F)ccc1-n1cncn1 — higher, 1.64%
- Cc1cccc(C2CCCN2C(=O)CCS(C)(=O)=O)c1C (stereo unspecified) — higher, -0.272%
- COc1ccc(C)c2c1N(C(=O)c1cnc(C)s1)CCC2 — higher, -1.46%
- Cc1c(Br)cccc1C(=O)Nc1cc(C(N)=O)n(C)c1 — higher, 0.71%
- CC(C)(C)S(=O)(=O)c1ccc(N2CCC(n3cccn3)CC2)cn1 — higher, 22.3%
- COc1ccccc1CN(CC1CCCO1)C(=O)c1scnc1C (stereo unspecified) — higher, 2.01%
- CN1CCN(c2ccc(NC(=O)c3ccoc3)c(C(F)(F)F)c2)CC1 — higher, -4.1%
- CN(c1ccc(C(N)=O)nn1)C1CCC1 — higher, 9%
- CCNC(=O)NC(=O)CSC(C)c1c(F)cccc1F (stereo unspecified) — higher, 20.6%
- O=C(NC1(c2nnn(Cc3ccncc3)n2)CCCC1)c1ccccc1 — higher, 21%
- CC(C)c1cccc(CSc2nnc(CN3CCCC3=O)o2)n1 — higher, 3.59%
- COc1ncccc1NC(=O)C1CC(=O)N(Cc2ccccn2)C1 (stereo unspecified) — higher, -1.2%
- CCc1nc(C2CCCN(C(=O)c3cnn(CC)c3)C2)no1 (stereo unspecified) — higher, 4.16%
- Cc1ccc(C2(CN(C)Cc3c(C)nn(C)c3C)CCNCC2)nc1 — higher, -0.44%
- CN(Cc1nc(C2CC2)no1)C(=O)C1COc2ccccc2C1 (stereo unspecified) — higher, -0.509%
- O=C(c1cc(-c2ccco2)nc2c(Cl)cccc12)N1CC[C@H]2CNC[C@H]21 — higher, -3.29%
- CSCCC(=O)N1CCCC(c2ncc[nH]2)C1 (stereo unspecified) — higher, -1.64%
- CC(C)S(=O)(=O)N1C[C@H]2OC(=O)N(CCc3cccc(Cl)c3)[C@H]2C1 — higher, 0.642%
- CN(CCCO)C(=O)c1cc(COc2ccc3c(c2)CCCC3)on1 — lower, -148%
- CCN1CCCC2(CCN(Cc3nnc(C4CC4)o3)C2)C1=O (stereo unspecified) — higher, 1.56%
- OCC1CCCCN1CCn1ccnc1-c1ccc2c(c1)OCCO2 (stereo unspecified) — higher, -3.65%
- COCc1cc(NCc2cccnc2Oc2ccc(C)nc2)ncn1 — higher, 8.12%
- CCCn1nc(C)c(CNS(=O)(=O)NCc2ccccc2)c1C — higher, -5.05%
- CC1CCCCN1C1CN(c2ccnc(C(=O)NCc3ccco3)c2)C1 (stereo unspecified) — higher, 2.29%
- CN1CCC2(CC1)CN(Cc1ccc(C3CCCCO3)o1)CCCN2C (stereo unspecified) — higher, -5.35%
- CNc1cc(C)nc(-c2cc(NC)nc3[nH]ccc23)n1 — higher, -3.92%
- Cc1ccc2cc(CN(C)Cc3ncc[nH]3)c(=O)[nH]c2c1 — higher, 1.75%
- CN(C)c1ncnc2c1CCN(C(=O)c1sccc1S(N)(=O)=O)C2 — higher, 0.192%
- c1cnnc(-c2noc(CCN3CCCO3)n2)c1 — higher, -3.61%
- COCCN1C[C@@H](C(=O)O)[C@H](c2ccccc2C)C1 — higher, 3%
- O=C1O[C@@H]2CN(S(=O)(=O)N3CCCC3)C[C@@H]2N1CCc1cccc(Cl)c1 — higher, -2.9%
- CCN(CC1CCOC1)C(=O)Nc1ccc(N2CCCCC2)nc1 (stereo unspecified) — higher, -6.45%
- COc1ccc(C(=O)N2CCCC(NC(=O)C(C)C)C2)c(O)c1 (stereo unspecified) — higher, 0.301%
- COc1ncccc1NC(=O)c1cccc(C)n1 — higher, 2.3%
- CC(C)OCCN1CCN(C(=O)c2cccc(CC#N)c2)CC1 — higher, 0.119%
- Cc1ccc(-c2nc(CCNC(=O)NC3CCN(C)CC3)co2)cc1 — higher, -6.71%
- Cc1cn2nc(N3CCCN(Cc4noc(C)n4)CC3)sc2n1 — higher, 0.529%
- Cc1cccc(-n2cc(C(=O)N3CCCC(n4cccn4)C3)nn2)c1 (stereo unspecified) — higher, -0.168%
- Cc1cc(CN2CCN(C(=O)c3sccc3C3CC3)CC2)on1 — higher, 4.69%
- CCCNC(=O)NC(=O)CN(CC(C)O)c1ccccc1 (stereo unspecified) — higher, -2.48%
- CN(C)C(=O)Cn1c(C2CC2)c(CN2CCC(O)CC2)c2cccnc21 — higher, -4.9%
- Cn1ccc(C(=O)NC2CCC23CCN(Cc2ccc(F)cc2)CC3)c1 (stereo unspecified) — lower, -147%
- c1csc(CN2CCC3(CC2)CCN(CC2CCOCC2)C3)n1 — higher, 3.83%
- c1cncc(COCc2nnc3n2CCN(Cc2cccs2)C3)c1 — higher, 0.399%
- CN(C)CCOCc1cncc2c1CCN(Cc1ccccn1)C2 — higher, 2.2%
- CO[C@H]1CCN(C2CCC2)[C@@H]2CN(Cc3ccncc3)C[C@H]12 — higher, 8.13%
- CNC(=O)CN1CCO[C@H]2CN(C(=O)C3CC3)C[C@H]21 — higher, 7.52%
- COCCN1C[C@@H](C)[C@@]2(COCCN(C(=O)Cc3ccccc3)C2)C1 — higher, -12.4%
- CN1C(=O)C(c2ccccc2)CC12CCN(CCO)CC2 (stereo unspecified) — higher, 5.12%
